# Assay outcomes as filed in PubChem BioAssay.
# ARFGAP1 inhibitor = rat ARFGAP1 inhibition | Q62848 | Arfgap1-stimulated ARF1 GTP hydrolysis, GDP FP detection | inhibition, % at 16.5 µM | actives 0.26% (n = 360,000) | AID 651572;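 active = inhibition above a per-plate limit, mean inhibition of low control wells plus 3 SD, cut at about 25% in these data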;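 also: 0% = DMSO wells with enzyme and 100% = wells lacking Arfgap1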
# Target sequence (Q62848 1-136 limits assumed): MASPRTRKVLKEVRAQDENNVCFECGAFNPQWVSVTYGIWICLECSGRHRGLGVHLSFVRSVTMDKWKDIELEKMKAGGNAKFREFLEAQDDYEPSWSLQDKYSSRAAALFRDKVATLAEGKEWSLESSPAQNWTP
#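 Material: truncated rat Arfgap1 GAP domain; Incubation: compound-enzyme preincubation 20 min, reaction 120 min, detection 60 min, 25 °C; Read-out: percent inhibition of Arfgap1-stimulated GTP hydrolysis; Technique: FP, GDP Alexa 633 tracer displaced from anti-GDP antibody, 620/688 nm; Controls: No-Arfgap1 wells (100%) versus DMSO full-reaction wells (0%); Replication: single well per compound.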
# MsrA inh = inhibitors of bovine MsrA; purified bovine MsrA, absorbance read-out; inhibition, % at 15.5 µM; actives 0.75% (n = 360,000); in the data active = inhibition above about 4.5%;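 also: 0% = vehicle wells with enzyme and 100% = reference inhibitor wells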
# MsrA act = activates bovine MsrA enzyme. purified bovine MsrA, absorbance read-out. activation, % at 10.6 µM. actives 0.3% (n = 360,000); in the data active = activation above about 7.5%;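 also: 0% = vehicle and 100% = reference activator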
# ASAP1 GAP inh = ASAP1 ArfGAP inhibition; AID 624377; actives 0.19% (n = 360,000); inhibition, % at 16.5 µM; Q9ULH1; ASAP1-stimulated ARF1 GTP hydrolysis, GDP FP detection; in the data active = inhibition above about 25%;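 also: 0% = vehicle with enzyme and substrate and 100% = no enzyme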
# Target sequence (Q9ULH1 325-724 limits assumed): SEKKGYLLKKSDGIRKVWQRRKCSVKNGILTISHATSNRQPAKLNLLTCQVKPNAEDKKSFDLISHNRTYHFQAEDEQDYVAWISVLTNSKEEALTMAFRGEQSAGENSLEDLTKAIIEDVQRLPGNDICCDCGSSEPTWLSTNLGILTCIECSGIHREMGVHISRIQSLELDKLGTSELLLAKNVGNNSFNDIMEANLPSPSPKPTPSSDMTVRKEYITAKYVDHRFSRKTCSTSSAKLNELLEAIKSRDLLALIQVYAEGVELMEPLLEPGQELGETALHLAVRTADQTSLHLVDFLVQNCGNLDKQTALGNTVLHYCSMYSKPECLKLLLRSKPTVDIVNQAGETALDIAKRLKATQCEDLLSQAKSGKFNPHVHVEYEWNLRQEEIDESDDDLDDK
# ASAP1 GAP conf = confirmation of human ASAP1 inhibitors | actives 37% (n = 620) | inhibition, % at 16.5 µM | ASAP1-stimulated Arf1 GTPase, GDP fluorescence polarization | AID 624431 | shares compounds with ASAP1 GAP inh;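 active = mean inhibition over triplicates exceeds the hit threshold derived for the earlier primary screening run, cut at about 25% in these data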
# Starred values were filed as active, the others as inactive; nt = no result given. Rows were chosen to be rich in hits. Some 1.4% of all compounds tested hit in one or more screens of this group.
SMILES,ARFGAP1 inhibitor,MsrA inh,MsrA act,ASAP1 GAP inh,ASAP1 GAP conf
N#Cc1ccccc1CSc1nnc(-c2ccncc2)o1,nt,nt,-7.8,nt,nt
COc1ccc(S(=O)(=O)N2CCCC2)c(Cl)c1Cl,5.4,1.1,-16.0,25.2*,0.5
O=C(CSc1ccc(S(=O)(=O)N2CCOCC2)cn1)Nc1ccc(F)c(F)c1,1.0,-0.1,-2.5,-18.7,nt
CC[C@H](CO)Oc1cc(NCc2ccc(Cl)c(Cl)c2)c2ncn(C(C)C)c2c1,14.0,1.7,-1.5,26.3*,16.4
Cc1ccc(NC(=O)c2ccc(NCC3CCCO3)c([N+](=O)[O-])c2)cc1Cl (configuration not stated),14.4,-0.9,-2.9,34.4*,94.6*
COc1cccc(CNC(=O)[C@H]2CCCN2C(=O)[C@H]2CCCN2C(=O)c2cccc(Cl)c2)c1,0.7,0.4,nt,-3.0,nt
CC(C)C[C@@H](CO)N1CCN(Cc2ccc([N+](=O)[O-])cc2)CCC1=O,2.3,0.5,-0.8,-7.4,nt
N#Cc1cc2ccc(N3CCOCC3)cc2cc1C#N,4.4,0.0,-3.7,29.5*,5.6
Cc1ccc(/C=N/N=C2/NC(=O)C(CC(=O)Nc3ccccc3)S2)o1 (configuration not stated),1.8,1.1,-15.6,0.9,nt
CCCCc1nnc(SCC(=O)Nc2nccs2)n1CC,13.5,0.1,-3.3,8.3,nt
CC(=O)Nc1cccc(NC(=O)CSc2nnc3ccc(-c4ccncc4)nn23)c1,9.7,0.3,-2.5,7.7,nt
O=[N+]([O-])c1ccccc1OCCOc1ccccc1[N+](=O)[O-],34.9*,1.0,-2.1,81.3*,102.1*
Cc1ccc(NC(=O)c2ccc(NCc3ccco3)c([N+](=O)[O-])c2)cc1Cl,11.2,0.3,-2.5,25.6*,28.6*
CN(C)c1ccc(/C=C/c2ccc3c4ccccc4ccc3[n+]2-c2ccccc2)cc1,123.3*,0.1,-8.7,86.5*,95.2*
COC(=O)CCCC1=CC2=CC(=O)C(C)(OC(=O)c3cccs3)C(=O)C2=CN1Cc1ccco1 (configuration not stated),-6.2,-0.4,-3.8,24.9*,4.4
O=C(Nc1ccc(Br)cc1)c1cc(-c2ccncc2)nc2ccccc12,16.7,0.4,-2.8,29.4*,15.5
CCc1ccc(NC(=O)CCCN2C(=O)C3CC=CCC3C2=O)cc1 (configuration not stated),-11.6,0.2,1.2,-10.2,nt
O=C(/C=C/c1ccccc1)Nc1ccc2c(c1)OCCO2,7.6,-0.9,-1.2,11.4,nt
S=C(Nc1ccc2nsnc2c1)N1CCCCC1,21.7,-0.7,-7.4,25.5*,-0.5
CC(C)C[C@@H](CNC(=O)OC(C)(C)C)NC(=O)c1nc[nH]c1C(=O)N[C@@H](CC(C)C)C(=O)CNC[C@H](CC(C)C)NC(=O)c1nc[nH]c1C(=O)N[C@@H](Cc1c[nH]c2ccccc12)C(=O)OC(C)(C)C,9.8,-1.0,-2.2,32.1*,18.8
CC1=NN(c2ccccc2)C(=O)C1N=Nc1cccc(O)c1 (configuration not stated),-2.0,-0.2,-0.4,29.4*,10.4
COc1ccc(OC)c(CN2C(=O)CN(S(C)(=O)=O)CC2(C)C(=O)Nc2c(C)cccc2C)c1 (configuration not stated),-5.8,-0.3,nt,5.3,nt
Cc1ccc(NC(=O)CSc2nnc(-c3ccc(S(=O)(=O)N4CCCC4)cc3)o2)cc1C,-5.5,-0.4,-0.8,30.7*,4.3
Cc1ccc(-c2cc(C(=O)N/N=C/c3c(C)nn(-c4ccccc4)c3C)n[nH]2)s1,16.6,1.0,-9.4,25.8*,34.1*
O=C(CN(C(=O)c1csnn1)c1cccc(F)c1)NCc1ccc2c(c1)OCO2,-1.7,-0.4,-1.4,0.2,nt
SMILES,ARFGAP1 inhibitor,MsrA inh,MsrA act,ASAP1 GAP inh,ASAP1 GAP conf
COc1ccc(C(=O)CSc2nc(=O)n(Cc3cccnc3)c3c2CCC3)cc1,12.8,-0.7,-2.9,25.9*,1.8
Cc1ccccc1/C=N/NC(=O)c1cccnc1,0.8,-0.1,-8.2,-4.6,nt
O=C(N[C@H](Cc1ccccc1)C(=O)N1CCCN(Cc2ccccc2F)CC1)[C@H]1O[C@@H](n2ccc(=O)[nH]c2=O)[C@H](O)[C@@H]1O,4.6,-1.3,nt,5.8,nt
O=C(c1cc(COc2ccc(F)cc2F)on1)N1CC2C[C@@H]3CC1C[C@H](C2)C3,9.4,-0.6,-0.7,1.8,nt
O=C1N=C(N2CCOCC2)S/C1=C\c1cccnc1,-6.6,1.5,1.2,0.6,nt
O=C1NC(=S)S/C1=C\C=C\c1ccc([N+](=O)[O-])o1,8.4,3.0,-8.0,28.9*,10.7
CCN(CC)CCNC(=O)c1ccc(NC(=O)c2cn(-c3ccc(F)cc3)nc2-c2cccc(OC)c2)cc1,9.0,-1.3,-0.2,11.9,nt
COc1cccc(/C=N/NC(=O)c2cc3cc([N+](=O)[O-])ccc3s2)c1O,0.3,-0.7,-5.3,41.6*,142.9*
COC(=O)c1sc(N)c(C(=O)OC)c1COC(=O)C12CC3CC(CC(O)(C3)C1)C2,-12.7,3.0,-2.1,5.2,nt
CCOC(=O)N1CCC(NC(=O)CN(c2ccc(C(C)C)cc2)S(=O)(=O)c2c(C)nn(C)c2C)CC1,6.8,-1.1,-0.7,9.5,nt
COC(=O)c1ccccc1NC(=O)CSc1nc2ccsc2c(=O)n1Cc1ccc(C(=O)O)cc1,-11.7,0.2,-1.2,7.1,nt
CC(C)NC(=O)c1ccc2c3n(nc2c1)-c1ccc(Cl)cc1CO3,2.6,0.5,-1.6,31.4*,6.5
COc1ccc(-c2nc(=S)[nH][nH]2)cc1,5.6,-1.2,4.0,0.7,nt
C=CCn1cnc2scc(-c3ccc(OC)cc3)c2c1=O,7.1,1.2,-1.8,-2.2,nt
NC(=O)C1CCCN(C(=O)CN2C(=O)NC(c3ccccc3)(c3ccccc3)C2=O)C1 (configuration not stated),-0.1,-1.8,0.3,-2.2,nt
O=C1CCCC(O)=C1N=Nc1ccc(Cl)c(Cl)c1,6.4,4.0,-1.6,9.1,nt
O=C(/C=C/[C@H]1O[C@@H](n2ccc(=O)[nH]c2=O)[C@H](O)[C@@H]1O)NCCN1CCCC1,-3.4,-0.2,-2.5,-15.1,nt
O=C(Nc1ccncc1)c1cc(-c2ccccc2)nc2ccccc12,-6.8,0.7,-2.2,-2.9,nt
CC1(C)C=C2C(=NN(c3ccccc3)C(N)=C2C#N)CO1,9.3,2.1,-2.0,26.3*,7.8
COC(=O)c1ccc(C(=O)OCc2nc3cc4ccccc4cc3[nH]2)cc1,4.7,1.0,-1.4,26.3*,4.7
CCCNC(=O)C1(C)CCN(Cc2ccc(-n3ccnc3)cc2)C1 (configuration not stated),3.2,1.2,-4.8,26.1*,1.9
Cc1[nH]c2c(ccc3cccnc32)c1C,-2.5,1.5,-12.2,-0.7,nt
O=C(CSc1nnc(NC(=O)C2CC(=O)N(c3ccccc3)C2)s1)NCc1ccco1 (configuration not stated),-8.8,0.3,-7.5,8.0,nt
COc1ccc(Cn2ccnc2SCC(=O)Nc2ccccc2OC)cc1,-3.6,-0.1,-2.7,25.7*,10.3
Cc1ccc(-c2cc(C(=O)N/N=C/c3c(C)nn(-c4ccccc4)c3C)[nH]n2)cc1,15.0,0.9,-4.8,25.5*,6.6
